Among the data in ChEMBL document CHEMBL4513216, “Probing the Open Global Health Chemical Diversity Library for Multistage-Active Starting Points for Next-Generation Antimalarials” (ACS Infect Dis, 2020) are cytotoxicity values, retold here.

The data set is described as follows: Toxicity liver stage against HepG2, at 10uM. In kind it is cell-based. To be noted: human, HepG2-A16-CD81EGFP cells; read-out: INHIBITION
Details: test concentration 10 uM, cell line HepG2-A16-CD81EGFP. The method, boiled down: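 Uninfected HepG2-A16-CD81EGFP cells, 3 × 10^3 per well, 1536-well, plated on prespotted compound at 10 μM final, parasite-free screening media added to match infected plates; puromycin 10 μM positive, DMSO 0.5% negative; run in parallel with 48 h PbLuc assay at 37 °C, 5% CO2; viability by CellTiter-Glo luminescence, normalized to controls.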

Regarding `CN(Cc1ccccc1O)CC1CCCN(CCc2ccc(Cl)cc2)C1` (configuration not stated), the cytotoxicity at 10 µM was -10.1%. For `CNC(=O)[C@H]1C[C@@H]2CN(S(=O)(=O)c3ccc(C)cc3)C[C@@H]2N1C` the value was -2.19%; for `O=C(c1cccnc1O)N(Cc1ccsc1)CC1CCCO1` (configuration not stated), -12.3%; for `CCOCCNCC1CCN(CCO)CC1`, -1.46%. For `CC(C)NS(=O)(=O)c1cc(C(=O)O)cc(-c2ccccc2F)c1`, the cytotoxicity at 10 µM was -7.56%. `CC(C)Cn1cnnc1C1CCCN1C(=O)OC(C)(C)C` (configuration not stated): the cytotoxicity at 10 µM came to 0.514%.

For `Cc1n[nH]c(C)c1C1COCCN1C(=O)c1n[nH]c2ccccc12` (configuration not stated), the cytotoxicity at 10 µM was -3.63%. Under `CCc1ncc(C(=O)N(C)C2Cc3ccccc3C2)cn1` stands -1.05%; under `CN1CC2(CCCCN2C(=O)c2ccsc2)CC1=O` (configuration not stated), 2.73%; under `Cn1cc(CN2CCc3c(CNC(=O)C4CC4)cncc3C2)cn1`, -5.43%. For `COc1ccc(NC(=O)CCN2CC=C(c3cnn(C)c3)CC2)c(C)c1` the value was -4.08%. Take `Cc1nn(C)c(C)c1C1CCCN1CC(=O)N(C)c1nccs1` (configuration not stated): the cytotoxicity at 10 µM is -1.32%. With `CCn1cnnc1CCNC(=O)c1ccc(Br)cc1F`, the cytotoxicity at 10 µM was -29.7%.

For `COCCNS(=O)(=O)c1c(C)sc2ccccc12`, the cytotoxicity at 10 µM stood at 1.11%. Under `Cc1noc(C)c1CN(Cc1cccnc1)C1CN2CCC1CC2` (configuration not stated) stands 1.91%. For `CC(=O)N[C@@H]1CN(C(=O)c2cccc(C)c2)C[C@H]1O` the value was -2.48%; for `Cc1noc(C(C)N2CCN(CC(=O)N3CCOCC3)CC2)n1` (configuration not stated), -8.41%. With `CCC1=N[C@@]2(CC[C@@H]3CN(S(=O)(=O)CC)C[C@@H]32)C(=O)N1CC`, the cytotoxicity at 10 µM was determined as 5.22%.

In the case of `CCN(CC)C(=O)CNC(=O)c1c[nH]c2ccc(OC)cc12`, the cytotoxicity at 10 µM was -0.527%. Consider `Cc1cnn(CC2CN(Cc3csc(C4CCCC4)n3)CCO2)c1` (configuration not stated), for which the cytotoxicity at 10 µM was -5.47%. For `O=C(Nc1cc(-c2ccccc2)on1)N1CCN(CCO)CC1` the value was 3.3%; for `COc1cccc(CN2CCCCCC2c2cccs2)c1OC` (configuration not stated), 8.29%; for `Cc1ccc(CNCC(C)Oc2ccccn2)cc1` (configuration not stated), 5.4%. For `c1cc(CN2CCCC3(CCN(CC4CCCO4)CC3)C2)n[nH]1` (configuration not stated) the value was -101%; for `CC(O)CN1CCC(CN(C)CC(=O)NC(C)C)CC1` (configuration not stated), -2.32%.

With `C=C(C)CN(CC)Cc1nc(C)no1`, the cytotoxicity at 10 µM was -15.8%. Under `O=C(CCn1cncn1)N1CCCC1c1noc(C2CC2)n1` (configuration not stated) stands -23.3%. Under `N#Cc1ccc(CCC(=O)N2CCCC(n3cncn3)C2)cc1` (configuration not stated) stands -7.79%; under `CC(C)Nc1ncc(CN2C[C@@H](CN3CCC(O)CC3)[C@@H](CO)C2)cn1`, 18.5%; under `CCc1nc2n(n1)CC(NCC(=O)Nc1cc(C(C)(C)C)no1)CC2` (configuration not stated), -9.26%. For `N[C@@H](C(=O)N1CCN(c2ccccc2Cl)C(=O)C1)c1ccccc1` the value was -0.823%; for `CCOc1c(Br)cc(CNC(C)c2nnc3n2CCC3)cc1OC` (configuration not stated), -40.9%; for `Cc1ccc(S(=O)(=O)N2CC[C@@H](O)C2)c(F)c1`, -10.2%.

In the case of `Cc1ccc(NCc2cnc3n2CCN(c2ncccn2)CC3)nn1`, the cytotoxicity at 10 µM turned out to be 7.31%. As to `COc1ccc(CN2CC[C@H]3CO[C@H](CNC(=O)N(C)C)[C@H]3C2)cc1`, the cytotoxicity at 10 µM worked out at 1.07%. Take `Cc1nc(C)n(CC(C)C(=O)N2CCC(NS(C)(=O)=O)CC2)n1` (configuration not stated): the cytotoxicity at 10 µM is -4.4%. Under `COc1c(C)cnc(CN2CCOC(Cn3nc(C)nc3C)C2)c1C` (configuration not stated) stands -13.1%. Under `CCCn1nc(C)c(CNC(=O)C2COc3ccc(OC)cc3C2)c1C` (configuration not stated) stands -7.79%. Regarding `O=C(NCCc1c[nH]c2ccc(F)cc12)C1(n2cnnn2)CCCCC1`, the cytotoxicity at 10 µM is -1.34%.

Turning to `c1ccc(COc2cccc(CNC3CCc4ncnn4C3)c2)cc1` (configuration not stated), the cytotoxicity at 10 µM was -13.7%. For the compound `O=C(c1ccc(F)c(F)c1)N1CCCC1CN1CCCC1` (configuration not stated), the cytotoxicity at 10 µM is 2.92%. Under `Cn1nc(CNC(=O)NCc2ccc(Cl)cc2)c2c1CCOC2` stands 2.81%; under `COCCSCC(=O)NCc1ccnc(N(C)C)c1`, 9.88%; under `COCCN1C(=O)CC(N2CCN(c3ccc(F)cc3)CC2)C1=O` (configuration not stated), -9.26%. For `Cc1nn(C)c(C)c1CCC(=O)N1CCc2sccc2C1` the value was 16.3%; for `CS(=O)(=O)c1cc(NC(=O)COc2ccccc2F)cc(C(=O)O)c1`, -9.24%. Under `CN(C)C(=O)c1nnc2ccc(N3CCOCC3)cc2n1` stands 6.47%. With `CC(C)(C)OC(=O)NC1(c2noc(-c3ccoc3)n2)CCC1`, the cytotoxicity at 10 µM amounted to 3.12%. For `CN(C)C(=O)c1c[nH]nc1C1CCN(S(=O)(=O)c2cccc(Cl)c2)CC1` the value was 1.22%; for `CN(C)C(=O)NCc1cc2n(n1)CCN(CC1[C@H]3CNC[C@@H]13)C2` (some centres not stated), -27.7%; for `Cc1nc(CN2CCCn3cnc(COC(C)C)c3C2)cs1`, -73.4%. Under `CS(=O)(=O)N1C[C@H](NC(=O)c2ccno2)[C@@H]2OCCC[C@@H]21` stands -112%; under `C[C@@H]1CN(C(=O)CCN2CCOCC2)CC[C@]1(C)O`, -0.51%. For `COCCN1C(=O)C[C@H]2[C@H]1CCN2Cc1cccc(C#N)c1` the value was 2.55%; for `O=C(Cc1cccc2cccnc12)N1CCCN(c2cccnn2)CC1`, -5.1%. Take `Cc1cc(Oc2ccccc2)nc(C2CCN(CCO)CC2)n1`: the cytotoxicity at 10 µM is -1.99%. `Cc1cc(C)n(CC2CCCN2C(=O)Cc2csc(C)n2)n1` (configuration not stated): the cytotoxicity at 10 µM is 9.3%.

For `CCc1cc(N2CCC(Nc3ccc(Cl)cn3)CC2)ncn1`, the cytotoxicity at 10 µM worked out at 49.1%. Under `COc1cc(N2CCCC3(CCN(c4cncnc4)C3=O)C2)ncn1` (configuration not stated) stands -103%; under `COc1ccc(C(=O)NCC(c2cccn2C)N2CCCC2)cc1OC` (configuration not stated), 6.86%; under `CC(C)(C)CCS(=O)(=O)NCCc1csc(N2CCCC2)n1`, 8.37%. In the case of `CN(c1ncc(S(N)(=O)=O)s1)C1CCc2ccccc21` (configuration not stated), the cytotoxicity at 10 µM was -1.62%.

Consider `Cc1ccc(-c2nc(CN3CCn4c(C)nnc4C3)co2)cc1`, for which the cytotoxicity at 10 µM was -8.03%. For the compound `Cc1nsc(NC(=O)NC2CCCOC2)n1` (configuration not stated), the cytotoxicity at 10 µM came to 16%. Under `Cc1cc(CN2CCCn3nc(CCC(=O)O)cc3C2)ccc1F` stands 2.28%; under `Cn1cnc2nc3n(c2c1=O)CCC3`, -0.409%; under `Cc1csc(C2CCCN(C(=O)c3ccc(=O)n(C)n3)C2)n1` (configuration not stated), 6.76%. For `Clc1ccc(C(CNCc2ccncc2)n2cccn2)cc1` (configuration not stated) the value was 6.73%; for `COCCN1C(=O)CCC12CCC(NC(=O)c1cc(C)on1)CC2` (configuration not stated), 3.94%. Regarding `O=C(c1ccn(-c2cccc(F)c2)n1)N1CCN(CCO)CC1`, the cytotoxicity at 10 µM was -4.67%.

Turning to `Cc1nn(C)c2c(N3CCN(C(=O)NC4CCCCC4)CC3)ncnc12`, the cytotoxicity at 10 µM was 9.09%. Under `CCCn1nc2c(cc1=O)CN(CCCN1CCCC1=O)CC2` stands -6.49%; under `c1cncc(CN2CCc3ncnc(NCCc4c[nH]cn4)c3CC2)c1`, 2.57%. Consider `O=C(CCc1ccsc1)N1CCCC(n2cncn2)C1` (configuration not stated), for which the cytotoxicity at 10 µM was -9.47%. Under `Cn1nc(C(=O)NC2(c3ccccc3)CCC2)ccc1=O` stands 1.42%; under `Cc1csc2ncn(C(C)Cc3cccnc3)c(=O)c12` (configuration not stated), 6.9%.

Take `Cc1c(CN2C[C@H](O)[C@@H](N3CCOCC3)C2)[nH]c2ccc(F)cc12`: the cytotoxicity at 10 µM was 5.86%. For `CC(C)Cn1ncc(C(=O)NS(=O)(=O)C2CCCC2)c1C1CC1` the value was -9.97%. For `O=C(CCC(=O)N1CCCC1c1cccs1)N1CCc2sccc2C1` (configuration not stated) the value was -8.45%; for `Cn1cc(CNc2ccc(CCN3CCC(C(N)=O)CC3)cc2)cn1`, -6.21%. With `Cc1noc([C@@H]2C[C@H](NS(=O)(=O)Cc3ccccc3)CN2C)n1`, the cytotoxicity at 10 µM is 4.5%. In the case of `CCN(CC1CN(CCc2ccccn2)CCO1)c1cccnn1` (configuration not stated), the cytotoxicity at 10 µM is -6%. For `CCc1cc(CNC(=O)C2CCCN(C(=O)NCC(C)C)C2)[nH]n1` (configuration not stated) the value was 7.23%. For `c1ccc(-c2noc3c2CN(CC2CC2)CC3)cc1` the value was -13.2%.

For `COC(=O)CC(c1cccnc1)c1oc(C)cc(=O)c1O` (configuration not stated), the cytotoxicity at 10 µM was -0.191%. For `Cc1cccc2c1OCCC2NCc1c(C(C)C)nn(C)c1N(C)C` (configuration not stated) the value was 0.423%; for `O=C(N1CCCC1)N1C[C@@H]2CCNC[C@@H]21`, 0.375%. For `COc1ccc(C2CCCN2C(=O)Nc2ccc(OC)nc2)cc1` (configuration not stated) the value was 2.58%; for `COCCN(Cc1cnn(C)c1)c1nc(C)nc2sccc12`, -138%; for `Cn1cc(N2CC3(COCCN(Cc4ccccn4)C3)OCC2=O)cn1` (configuration not stated), -79.1%. Under `CCOC(=O)c1ccc(S(=O)(=O)NCC(CC)N2CCCC2)cc1` (configuration not stated) stands -7.4%; under `Cc1cccc(C(=O)N2CCCC2)c1NCC(=O)NC1(C#N)CCCC1`, -11.5%; under `CC(C)N1CC[C@@H]2[C@H](COCC3CC3)CN(C)C(=O)[C@@H]2CC1`, 6.8%. Turning to `CC(C)CC(NC(=O)c1cnn(C)c1)C(=O)Nc1cc[nH]n1` (configuration not stated), the cytotoxicity at 10 µM is -3.38%. Under `COc1ncnc2c1CCN(C(=O)NCc1cccc(F)c1)CC2` stands -7.27%; under `c1nc(-c2nc(C3CCOC3)no2)cs1` (configuration not stated), 6.18%; under `CC(Cc1ccccn1)N(C)Cc1ccc2c(c1)CCO2` (configuration not stated), -0.0105%.
